Laboratory results as given in ChEMBL document CHEMBL3352034, “Therapeutic potential of targeting the oncogenic SHP2 phosphatase” (J Med Chem, 2014).
Blank lines part the entries; values can stand above or below the compound they belong to. Active and inactive are the calls of the source. The calls are words filed in the database; no cut-off is given here.

Tests used:
[1] = biological target: T1, Tyrosine-protein phosphatase non-receptor type 11 (Homo sapiens) (UniProt Q06124); experiment: Inhibition of SHP2 in human NCI-H1975 cells assessed as reduction in EGF-induced Erk1/2 phosphorylation at 2 uM after 60 mins by immunoblot analysis; format: cell-based
T1 sequence (whole entry): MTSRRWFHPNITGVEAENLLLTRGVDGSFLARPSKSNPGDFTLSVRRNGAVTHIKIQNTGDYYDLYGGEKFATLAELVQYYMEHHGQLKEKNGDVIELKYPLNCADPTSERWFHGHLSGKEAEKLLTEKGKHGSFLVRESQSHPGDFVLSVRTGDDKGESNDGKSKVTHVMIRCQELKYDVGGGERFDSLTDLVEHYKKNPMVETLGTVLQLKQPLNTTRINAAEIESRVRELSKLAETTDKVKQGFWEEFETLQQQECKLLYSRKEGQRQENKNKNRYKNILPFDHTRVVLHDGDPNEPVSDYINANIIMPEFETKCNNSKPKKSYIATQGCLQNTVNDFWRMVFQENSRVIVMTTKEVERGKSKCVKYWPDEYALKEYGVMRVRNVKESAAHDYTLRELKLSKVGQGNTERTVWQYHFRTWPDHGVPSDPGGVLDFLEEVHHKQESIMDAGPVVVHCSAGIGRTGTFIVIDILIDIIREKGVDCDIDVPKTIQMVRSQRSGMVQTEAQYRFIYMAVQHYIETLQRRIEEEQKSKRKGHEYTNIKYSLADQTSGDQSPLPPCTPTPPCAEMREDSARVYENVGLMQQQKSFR
Procedure, shortened: (§1)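 H1975 cells serum-starved overnight, treated with vehicle or compound for 3 h, then left unstimulated or stimulated with 5 ng/mL EGF for 60 min. Lysates resolved by SDS-PAGE and immunoblotted for paxillin pY118 and phospho-Erk1/2.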

[2] = biological target: T1, Tyrosine-protein phosphatase non-receptor type 11 (Homo sapiens); experiment: Inhibition of SHP2 dephosphorylation activity in human NCI-H1975 cells assessed as increase in paxillin (pY118) phosphorylation at 2 uM after 60 mins by immunoblot analysis; format: cell-based; set-up: Activity: scale not given: the % may be the effect or the level left; procedure, shortened: as §1
[3] = biological target: T2, Tyrosine-protein phosphatase non-receptor type 11 (Homo sapiens, UniProt Q06124); experiment: Inhibition of SHP2 (unknown origin) using p-nitrophenyl phosphate substrate by microplate spectrophotometry
T2 sequence (Q06124 whole entry): T1 sequence (whole entry)

Mus musculus [4] = species: Mus musculus; experiment: Anticancer activity against mouse 32D cells bearing KITD814V mutant assessed as ligand dependent growth inhibition at 5 uM measured after 6 hrs; format: functional, cell-based; settings: in the assay text read “ligand independent” for “ligand dependent”
Procedure, shortened: (§2)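 32D myeloid cells retrovirally transduced with WT KIT or KITD814V and sorted on EGFP. Starved 6–8 h in IMDM/0.2% BSA without serum or growth factors. Plated at 5×10^4 cells in triplicate in IMDM/10% FBS, with 10 ng/mL IL-3 for WT KIT and no growth factors for KITD814V, ± inhibitor. Cultured 48 h, pulsed 6 h with 1.0 μCi [3H]thymidine, CPM counted. Four independent experiments.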

Mus musculus [5] = species: Mus musculus; experiment: Anticancer activity against mouse 32D cells bearing wild-type KIT assessed as ligand dependent growth inhibition at 1 to 5 uM measured after 6 hrs; format: functional, cell-based; procedure, shortened: as §2
[6] = biological target: Mast/stem cell growth factor receptor Kit (Homo sapiens) (UniProt P10721); experiment: Inhibition of KIT D814V mutant (unknown origin) expressed in serum starved mouse 32D cells assessed as inhibition of total Erk1/2 activation at 1 to 5 uM measured after 2 hrs by immunoblot analysis; format: cell-based
Procedure, shortened: (§3)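 Sorted 32D cells expressing WT KIT or KITD814V, starved of serum and growth factors for 6 h. Treated with compound for 2 h, then lysed in NP-40 buffer with phosphatase and protease inhibitors. Equal protein amounts immunoblotted for phospho and total Akt and Erk1/2, ECL detection. Two independent experiments.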

Bone marrow cell [7] = experiment: Reduction in growth of C57BL/6 mouse Bone marrow cell bearing KITD814V mutant at 1 uM after 6 hrs; format: functional, cell-based
NCI-H1975 [8] = experiment: Anticancer activity against human NCI-H1975 cells after 2 days by MTT assay; format: functional, cell-based
Procedure, shortened: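 H1975 NSCLC cells in RPMI-1640 with 10% FBS at 37 °C, 5% CO2. 3×10^3 cells/well, treated 2 days in RPMI-1640 with 0.5% FBS. MTT at 50 μg/mL for 3–4 h, formazan dissolved in DMSO, OD read at 540 nm. Media-only wells used for background. IC50 from dose–response.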

[9] = biological target: Receptor-type tyrosine-protein phosphatase alpha (Homo sapiens, UniProt P18433); experiment: Inhibition of PTPalpha (unknown origin)
[10] = biological target: T1, Tyrosine-protein phosphatase non-receptor type 11 (Homo sapiens); experiment: Inhibition of SHP2 in human SKBR3 cells assessed as inhibition of total Erk1/2 phosphorylation level at 1 to 10 uM measured after 4 days by matrigel assay; format: cell-based; settings: SK-BR-3
Procedure, shortened: (§4)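 SKBR3 cells grown in Matrigel with vehicle or compound (1 to 10 μM), three dishes per condition. After 4 days cells recovered from Matrigel and lysed in PLC buffer with protease inhibitors. Total and phospho Erk1/2 and Akt detected by SDS-PAGE immunoblot.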

[11] = biological target: T1, Tyrosine-protein phosphatase non-receptor type 11 (Homo sapiens); experiment: Inhibition of SHP2 in human NCI-H1975 cells assessed as reduction in EGF-induced Erk1/2 phosphorylation after 60 mins by immunoblot analysis; format: cell-based; procedure, shortened: as §1
[12] = biological target: Mast/stem cell growth factor receptor Kit (Homo sapiens) (UniProt P10721); experiment: Effect on wild type KIT (unknown origin) expressed in serum starved mouse 32D cells assessed as effect on Erk1/2 activation at 1 to 5 uM measured after 2 hrs by immunoblot analysis; format: cell-based; procedure, shortened: as §3
Mus musculus [13] = species: Mus musculus; experiment: Anticancer activity against mouse 32D cells bearing KITD814V mutant assessed as ligand dependent growth inhibition at 1 uM measured after 6 hrs; format: functional, cell-based; settings: in the assay text read “ligand independent” for “ligand dependent”; procedure, shortened: as §2
[14] = biological target: Receptor-type tyrosine-protein phosphatase epsilon (Homo sapiens, UniProt P23469); experiment: Inhibition of PTPepsilon (unknown origin)
Bone marrow cell [15] = experiment: Reduction in growth of C57BL/6 mouse Bone marrow cell bearing KITD814V mutant at 5 uM after 6 hrs; format: functional, cell-based
[16] = biological target: T1, Tyrosine-protein phosphatase non-receptor type 11 (Homo sapiens); experiment: Inhibition of SHP2 in human SKBR3 cells assessed as inhibition of total Akt phosphorylation level at 1 to 10 uM measured after 4 days by matrigel assay; format: cell-based; settings: SK-BR-3; procedure, shortened: as §4
[17] = biological target: T1, Tyrosine-protein phosphatase non-receptor type 11 (Homo sapiens); experiment: Inhibition of SHP2 in human NCI-H1975 cells assessed as reduction in EGF-induced Erk1/2 phosphorylation after 60 mins by immunoblot analysis in presence of SHP2 siRNA; format: cell-based
Procedure, shortened: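 H1975 cells transfected with SHP2 or scrambled siRNA using Lipofectamine 2000 for 6 h, then recovered in RPMI1640 with 10% FBS. Serum-starved overnight, treated with compound for 3 h, stimulated with 5 ng/mL EGF for 60 min. Phospho-Erk1/2 measured by immunoblot.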

[18] = biological target: Mast/stem cell growth factor receptor Kit (Homo sapiens) (UniProt P10721); experiment: Inhibition of KIT D814V mutant (unknown origin) expressed in serum starved mouse 32D cells assessed as inhibition of Akt activation at 1 to 5 uM measured after 2 hrs by immunoblot analysis; format: cell-based; procedure, shortened: as §3
SK-BR-3 = experiment: Anticancer activity against human SKBR3 cells assessed as growth inhibition at 3 uM measured within 24 hrs by matrigel assay; format: functional, cell-based
Procedure, shortened: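 About 300000 SKBR3 cells seeded into 150 μL growth factor reduced Matrigel. Three dishes per condition received medium containing DMSO vehicle or compound. Colonies imaged every 24 h under a stereo microscope. Cross-sectional area of individual colonies measured from the images.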

[19] = biological target: T1, Tyrosine-protein phosphatase non-receptor type 11 (Homo sapiens); experiment: Inhibition of SHP2 dephosphorylation activity in human NCI-H1975 cells assessed as increase in paxillin (pY118) phosphorylation after 60 mins by immunoblot analysis; format: cell-based; procedure, shortened: as §1
NCI-H1975 [20] = experiment: Effect on PMA-induced Erk1/2 phosphorylation in human NCI-H1975 cells at 0.5 to 2 uM after 30 mins by immunoblot analysis; format: functional, cell-based
[21] = biological target: Mast/stem cell growth factor receptor Kit (Homo sapiens) (UniProt P10721); experiment: Effect on wild type KIT (unknown origin) expressed in serum starved mouse 32D cells assessed as effect on Akt activation at 1 to 5 uM measured after 2 hrs by immunoblot analysis; format: cell-based; procedure, shortened: as §3

Mast/stem cell growth factor receptor Kit (Homo sapiens), sequence (P10721 whole entry): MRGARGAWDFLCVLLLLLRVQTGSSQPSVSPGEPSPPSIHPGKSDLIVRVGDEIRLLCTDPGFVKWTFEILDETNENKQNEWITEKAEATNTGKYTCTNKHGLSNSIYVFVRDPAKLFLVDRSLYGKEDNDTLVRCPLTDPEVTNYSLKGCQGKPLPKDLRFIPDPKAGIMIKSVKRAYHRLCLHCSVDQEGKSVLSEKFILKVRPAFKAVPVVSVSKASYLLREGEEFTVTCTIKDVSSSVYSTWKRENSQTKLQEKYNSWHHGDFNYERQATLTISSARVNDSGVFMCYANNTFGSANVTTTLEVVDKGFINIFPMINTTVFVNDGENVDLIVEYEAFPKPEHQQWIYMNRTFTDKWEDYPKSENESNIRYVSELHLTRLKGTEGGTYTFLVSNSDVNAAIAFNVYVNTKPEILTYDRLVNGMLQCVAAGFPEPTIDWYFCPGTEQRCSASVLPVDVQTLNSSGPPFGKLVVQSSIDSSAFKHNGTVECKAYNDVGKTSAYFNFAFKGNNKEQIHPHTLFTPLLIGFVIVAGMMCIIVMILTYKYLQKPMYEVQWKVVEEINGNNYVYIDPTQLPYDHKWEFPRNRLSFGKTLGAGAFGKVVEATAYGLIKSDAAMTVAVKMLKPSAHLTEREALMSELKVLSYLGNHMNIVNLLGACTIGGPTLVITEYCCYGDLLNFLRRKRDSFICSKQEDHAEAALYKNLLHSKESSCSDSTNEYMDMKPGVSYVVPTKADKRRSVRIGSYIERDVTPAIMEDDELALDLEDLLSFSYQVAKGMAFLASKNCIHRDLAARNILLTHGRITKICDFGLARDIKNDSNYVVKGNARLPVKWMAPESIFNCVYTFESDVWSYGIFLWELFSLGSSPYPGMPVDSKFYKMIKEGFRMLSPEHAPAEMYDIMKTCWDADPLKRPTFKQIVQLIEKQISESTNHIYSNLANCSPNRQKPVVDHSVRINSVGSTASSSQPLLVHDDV
Receptor-type tyrosine-protein phosphatase alpha, sequence (P18433 whole entry): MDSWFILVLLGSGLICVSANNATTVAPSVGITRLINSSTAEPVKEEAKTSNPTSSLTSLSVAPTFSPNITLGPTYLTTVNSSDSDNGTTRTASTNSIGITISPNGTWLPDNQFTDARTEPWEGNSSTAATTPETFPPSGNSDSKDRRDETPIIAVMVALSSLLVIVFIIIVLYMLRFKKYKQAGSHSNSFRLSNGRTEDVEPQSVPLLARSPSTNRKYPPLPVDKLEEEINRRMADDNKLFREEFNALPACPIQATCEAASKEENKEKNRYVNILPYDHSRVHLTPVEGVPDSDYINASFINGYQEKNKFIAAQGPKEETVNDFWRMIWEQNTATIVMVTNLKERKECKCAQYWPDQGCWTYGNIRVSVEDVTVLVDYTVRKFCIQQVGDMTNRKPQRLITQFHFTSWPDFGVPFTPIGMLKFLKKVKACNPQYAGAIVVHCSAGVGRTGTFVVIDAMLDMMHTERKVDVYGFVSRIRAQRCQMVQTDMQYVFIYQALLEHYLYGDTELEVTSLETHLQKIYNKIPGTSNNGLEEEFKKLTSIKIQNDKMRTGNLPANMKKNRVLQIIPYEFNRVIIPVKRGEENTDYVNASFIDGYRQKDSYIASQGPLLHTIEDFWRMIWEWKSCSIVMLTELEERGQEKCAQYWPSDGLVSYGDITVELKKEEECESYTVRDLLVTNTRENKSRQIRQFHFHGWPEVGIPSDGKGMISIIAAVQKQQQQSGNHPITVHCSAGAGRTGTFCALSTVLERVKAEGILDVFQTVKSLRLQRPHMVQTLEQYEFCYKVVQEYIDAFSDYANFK
Receptor-type tyrosine-protein phosphatase epsilon, sequence (P23469 whole entry): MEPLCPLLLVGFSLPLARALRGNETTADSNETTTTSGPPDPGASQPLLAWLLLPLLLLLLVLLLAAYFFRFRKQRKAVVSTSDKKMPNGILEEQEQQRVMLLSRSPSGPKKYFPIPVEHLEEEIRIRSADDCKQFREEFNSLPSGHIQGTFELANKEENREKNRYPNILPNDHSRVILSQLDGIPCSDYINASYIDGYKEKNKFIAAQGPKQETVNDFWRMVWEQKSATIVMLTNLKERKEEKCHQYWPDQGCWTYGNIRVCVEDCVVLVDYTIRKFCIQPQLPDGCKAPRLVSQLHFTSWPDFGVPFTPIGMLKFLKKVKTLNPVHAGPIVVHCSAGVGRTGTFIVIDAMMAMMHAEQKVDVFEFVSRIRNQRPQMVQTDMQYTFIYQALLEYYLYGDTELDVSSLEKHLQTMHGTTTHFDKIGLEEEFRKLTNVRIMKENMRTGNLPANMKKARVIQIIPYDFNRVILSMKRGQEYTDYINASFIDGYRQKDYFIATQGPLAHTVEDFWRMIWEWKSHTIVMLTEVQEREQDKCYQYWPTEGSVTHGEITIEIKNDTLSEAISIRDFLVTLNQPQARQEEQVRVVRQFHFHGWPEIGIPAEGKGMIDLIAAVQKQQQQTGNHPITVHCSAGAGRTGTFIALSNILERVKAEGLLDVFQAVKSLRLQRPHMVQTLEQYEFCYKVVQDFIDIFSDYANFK

- inhibition [1]: inactive
- inhibition [2]: inactive
SMILES: Cn1c(-c2cccc(NC(=O)C(=O)O)c2)c(I)c2cc(C(=O)O)c(O)cc21

- IC50 [3]: > 20 µM
SMILES: CCCN(CC1CC1)C(=O)CCC(=O)Nc1cccc(-c2c(I)c3cc(C(=O)O)c(O)cc3n2C)c1

SMILES: Cn1c(-c2ccccc2)c(-c2cn(CCC(=O)Nc3ccc(-c4ccccc4)cc3)nn2)c2cc(C(=O)O)c(O)cc21
- inhibition (Mus musculus [4]): Active
- inhibition (Mus musculus [5]): inactive

- inhibition [6]: Dose-dependent effect
- IC50 (NCI-H1975 [8]; NCI-H1975, 48 h): 0.17 µM
- IC50 [9]: > 100 µM
- inhibition [10]: Active
- inhibition [11]: Dose-dependent effect
- inhibition [12]: inactive
- inhibition [1]: 40%
- IC50 [14]: > 20 µM
- inhibition [16]: Active
- inhibition [17]: inactive
- inhibition [18]: Dose-dependent effect
- Activity [2]: 30%
- inhibition [19]: Dose-dependent effect
- inhibition [21]: inactive
SMILES: Cn1c(-c2cccc(NC(=O)C(=O)Nc3ccc(-c4ccsc4)cc3)c2)c(I)c2cc(C(=O)O)c(O)cc21
- inhibition (Bone marrow cell [7]): Active
- inhibition (NCI-H1975 [8]): Dose-dependent effect
- inhibition (Mus musculus [13]): Active
- inhibition (Mus musculus [4]): Active
- inhibition (Mus musculus [5]): inactive
- inhibition (Bone marrow cell [15]): Active
- inhibition (SK-BR-3): Active
- Activity (NCI-H1975 [20]): inactive
